Like-named read-outs stand apart in the source and are kept apart here.
B1: sialoL: salivary cystatin (cysteine protease inhibitor) from the tick Ixodes scapularis, recombinant from E. coli (protein)
chain: TGVFGGYSERANHQANPEFLNLAHYATSTWSAQQPGKTHFDTVAEVVKVETQVVAGTNYRLTLKVAESTCELTSTYNKDTCLPKADAAHRTCTTVVFENLQGDKSVSPFECEAA
B2: sialoL2: salivary cystatin (cysteine protease inhibitor) from the tick Ixodes scapularis, recombinant from E. coli (protein)
chain: MELALRGGYRERSNQDDPEYLELAHYATSTWSAQQPGKTHFDTVVEVLKVETQTVAGTNYRLTLKVAESTCELTSTYNKDTCQANANAAQRTCTTVIYRNLQGEKSISSFECAAA

Legend:
[1] = biological target: T1, purified human cathepsin H (Homo sapiens, UniProt P09668); assay: Inhibition of cathepsin H, fluorogenic substrate assay; type: biochemical
T1 sequence (P09668 98-335): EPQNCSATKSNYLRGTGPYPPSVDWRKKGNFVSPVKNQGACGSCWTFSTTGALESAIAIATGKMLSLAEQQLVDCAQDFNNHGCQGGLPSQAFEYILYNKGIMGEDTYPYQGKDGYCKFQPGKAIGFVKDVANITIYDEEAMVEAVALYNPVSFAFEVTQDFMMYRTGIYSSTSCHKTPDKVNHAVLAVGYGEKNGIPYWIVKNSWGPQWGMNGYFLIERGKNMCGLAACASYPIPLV

[2] = biological target: purified bovine cathepsin B (Bos taurus, UniProt P07688); assay: Inhibition of cathepsin B, fluorogenic substrate assay; type: biochemical
Method in brief: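 Pre-incubated 10 min at room temperature with increasing inhibitor concentrations, then Z-Leu-Arg-AMC added (0.25 mM final) at 30°C. Linear hydrolysis rate read for 20 min (ex 365/em 450 nm). Triplicates, mean ± SEM. IC50 from activity loss.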

Row | Molecule | inhibition of cathepsin H (in words) [1] | inhibition of cathepsin B (in words) [2] | inhibition of cathepsin H (in words) ([1]; listed as sialostatin L2)
1 | B1 | no inhibition | no inhibition | 
2 | B2 |  | no inhibition | no detectable inhibition

Source: article PMC2909360 (Molecular microbiology, 2010)
